Reference: ChEMBL document CHEMBL1132144, “Synthesis of 9-O-substituted derivatives of 9-hydroxy-5, 6-dimethyl-6H-pyrido[4,3-b]carbazole-1-carboxylic acid (2-(dimethylamino)ethyl)amide and their 10- and 11-methyl analogues with improved antitumor activity” (J Med Chem, 1999)

Key:
[1] = tested on: Mus musculus; assay: Percent median survival time of mice injected with B16 melanoma, at a intraperitoneal compound dose of 2.5 mg/kg
[2] = tested on: Mus musculus; assay: Long-term survivors among 12 mice infected with P388 leukemia, scored on day 60 at 10 mg/kg dose; format: functional
Outline: (§1)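 B6D2F1 mice in groups of 6–7 were inoculated ip on day 0 with 10^6 P388 cells. Dihydrochloride salts were dissolved in water and given iv on day 1 or on days 1, 5 and 9. Doses ranged from a low nontoxic dose to a toxic one. Long-term survivors were counted at day 60.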

[3] = tested on: Mus musculus; assay: Percent median survival time of mice intraperitoneally injected with P388 leukemia was determined from tested at 10 mg/kg at day1,5,9 dose to that of control; format: functional
Outline: (§2)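 P388 leukemia in B6D2F1 mice (groups of 6–7), 10^6 cells inoculated ip on day 0. Dihydrochloride salts were dissolved in water and given iv on day 1 or on days 1, 5, 9. Three doses were tested, then five if active. %T/C = median survival treated/control × 100, reported at the optimal dose (no toxic death, weight loss <20%), from one or two representative experiments.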

[4] = tested on: Mus musculus; assay: Long-term survivors among 18 mice infected with P388 leukemia, scored on day 60 at 40 mg/kg dose; format: functional
Outline: as §1

[5] = tested on: Mus musculus; assay: Percent median survival time of mice intraperitoneally injected with P388 leukemia was determined from tested at 40 mg/kg at day1 dose to that of control; format: functional; details: route intraperitoneal
Outline: as §2

[6] = tested on: Mus musculus; assay: Long-term survivors among 14 mice infected with B16 melanoma, scored on day 90 at 2.5 mg/kg dose
[7] = tested on: B16; assay: Inhibition of murine B16 melanoma cell proliferation measured by the MTT assay; format: functional, cell-based; details: Mus musculus
Outline: (§3)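 Murine L1210 leukemia and B16 melanoma cells were grown in RPMI 1640 with 10% fetal calf serum, 2 mM L-glutamine, penicillin/streptomycin and 10 mM HEPES (pH 7.4). Cells were exposed to nine serial drug dilutions in triplicate for about four doubling times (L1210 48 h, B16 96 h), then read by microculture tetrazolium (MTT) assay. IC50 is the concentration halving optical density versus untreated controls, averaged over ≥2 independent experiments.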

[8] = tested on: L1210; assay: Inhibition of murine L1210 leukemia cell proliferation measured by the MTT assay; format: functional, cell-based; details: Mus musculus
Outline: as §3

[9] = tested on: Mus musculus; assay: Percent median survival time of mice injected with B16 melanoma, at a intraperitoneal compound dose of 5 mg/kg
[10] = tested on: Mus musculus; assay: Long-term survivors among 12 mice infected with P388 leukemia, scored on day 60 at 20 mg/kg dose on day 1; format: functional
Outline: as §1

[11] = tested on: Mus musculus; assay: Long-term survivors among 12 mice infected with P388 leukemia, scored on day 60 at 10 mg/kg dose on day 1, 5, 9; format: functional
Outline: as §1

[12] = tested on: Mus musculus; assay: Percent median survival time of mice injected with P388 leukemia, at a subcutaneous compound dose of 20 mg/kg; format: functional
[13] = tested on: Mus musculus; assay: Percent median survival time of mice injected with P388 leukemia, at a subcutaneous compound dose of 10 mg/kg; format: functional
[14] = tested on: Mus musculus; assay: Long-term survivors among 7 mice infected with B16 melanoma, scored on day 90 at 40 mg/kg dose on day 1, 5, 9; format: functional
[15] = tested on: Mus musculus; assay: Percent median survival time of mice intraperitoneally injected with P388 leukemia was determined from tested at 160 mg/kg at day1,5,9 dose to that of control; format: functional; details: route intraperitoneal
Outline: as §2

[16] = tested on: Mus musculus; assay: Percent median survival time of mice intraperitoneally injected with P388 leukemia was determined from tested at 320 mg/kg at day1 dose to that of control; format: functional; details: route intraperitoneal
Outline: as §2

[17] = tested on: Mus musculus; assay: Percent median survival time of mice injected with B16 melanoma, at a intraperitoneal compound dose of 80 mg/kg
[18] = tested on: Mus musculus; assay: Long-term survivors among 6 mice infected with P388 leukemia, scored on day 60 at 320 mg/kg dose; format: functional
Outline: as §1

[19] = tested on: Mus musculus; assay: Long-term survivors among 6 mice infected with P388 leukemia, scored on day 60 at 160 mg/kg dose; format: functional
Outline: as §1

[20] = tested on: Mus musculus; assay: Long-term survivors among 7 mice infected with B16 melanoma, scored on day 90 at 80 mg/kg dose
[21] = tested on: Mus musculus; assay: Percent median survival time of mice injected with P388 leukemia, at a subcutaneous compound dose of 5 mg/kg on day 1; format: functional
[22] = tested on: Mus musculus; assay: Long-term survivors among 6 mice infected with B16 melanoma, scored on day 90 at 102 mg/kg dose on day 1; format: functional
[23] = tested on: Mus musculus; assay: Percent median survival time of mice injected with B16 melanoma, at a intraperitoneal compound dose of 20 mg/kg
[24] = tested on: Mus musculus; assay: Long-term survivors among 6 mice infected with P388 leukemia, scored on day 60 at 5 mg/kg dose on day 1; format: functional
Outline: as §1

[25] = tested on: Mus musculus; assay: Percent median survival time of mice injected with P388 leukemia, at a subcutaneous compound dose of 5 mg/kg on day 1, 5, 9; format: functional
[26] = tested on: Mus musculus; assay: Long-term survivors among 7 mice infected with P388 leukemia, scored on day 90 at 5 mg/kg dose; format: functional
[27] = tested on: Mus musculus; assay: Long-term survivors among 6 mice infected with P388 leukemia, scored on day 60 at 20 mg/kg dose on day 1; format: functional
Outline: as §1

[28] = tested on: Mus musculus; assay: Long-term survivors among 6 mice infected with P388 leukemia, scored on day 60 at 20 mg/kg dose on day 1, 5, 9; format: functional
Outline: as §1

[29] = tested on: Mus musculus; assay: Percent median survival time of mice intraperitoneally injected with P388 leukemia was determined from tested at 20 mg/kg at day1 dose to that of control; format: functional; details: route intraperitoneal
Outline: as §2

[30] = tested on: Mus musculus; assay: Percent median survival time of mice intraperitoneally injected with P388 leukemia was determined from tested at 20 mg/kg at day1,5,9 dose to that of control; format: functional; details: route intravenous
Outline: as §2

[31] = tested on: Mus musculus; assay: Long-term survivors among 10 mice infected with P388 leukemia, scored on day 60 at 20 mg/kg dose; format: functional
[32] = tested on: Mus musculus; assay: Long-term survivors among 10 mice infected with P388 leukemia, scored on day 60 at 10 mg/kg dose; format: functional
[33] = tested on: Mus musculus; assay: Long-term survivors among 6 mice infected with P388 leukemia, scored on day 60 at 20 mg/kg dose; format: functional
Outline: as §1

[34] = tested on: Mus musculus; assay: Percent median survival time of mice injected with P388 leukemia, at a intravenous compound dose of 7.5 mg/kg
[35] = tested on: Mus musculus; assay: Long-term survivors among 6 mice infected with P388 leukemia, scored on day 60 at 7.5 mg/kg dose; format: functional
Outline: as §1

[36] = tested on: Mus musculus; assay: Long-term survivors among 7 mice infected with B16 melanoma, scored on day 90 at 20 mg/kg dose
[37] = tested on: Mus musculus; assay: Percent median survival time of mice injected with B16 melanoma, at a intraperitoneal compound dose of 0.5 mg/kg

Cc1c2c(C(=O)NCCN(C)C)nccc2c(C)c2c1c1cc(O)ccc1n2C
T/C [1]: 166% | LTS [2]: 9 | T/C [3]: >600% | LTS [4]: 15 | T/C [5]: >600% | LTS [6]: 1 | IC50 [7]: 3.4 nM | IC50 [8]: 13.4 nM

Cc1c2ccnc(C(=O)NCCN(C)C)c2cc2c3cc(OC(=O)C4C[C@@H]4c4ccccc4)ccc3n(C)c12 (some centres undefined)
T/C [9]: 129% | LTS [10]: 0 | IC50 [7]: 14.1 nM | LTS [11]: 0 | T/C [12]: 146% | IC50 [8]: 30.9 nM | T/C [13]: 152% | LTS [14]: 0

Cc1c2ccnc(C(=O)NCCN(C)C)c2cc2c3cc(OP(=O)(O)OCc4ccccc4)ccc3n(C)c12
T/C [15]: 111% | IC50 [7]: 511 nM | T/C [16]: 142% | IC50 [8]: 4000 nM | T/C [17]: 144% | LTS [18]: 0 | LTS [19]: 0 | LTS [20]: 0

Cc1c2ccnc(C(=O)NCCN(C)C)c2cc2c3cc(OC(=O)N4CCN(C(c5ccccc5)c5ccccc5)CC4)ccc3n(C)c12
T/C [21]: 102% | LTS [22]: 0 | IC50 [7]: 590 nM | T/C [23]: 102% | LTS [24]: 0 | IC50 [8]: 164 nM | T/C [25]: 94%

Cc1c2ccnc(C(=O)NCCN(C)C)c2cc2c3cc(OCC4C[C@@H]4c4ccccc4)ccc3n(C)c12 (some centres undefined)
T/C [9]: 94% | LTS [26]: 0 | LTS [27]: 0 | LTS [28]: 0 | IC50 [7]: 279 nM | T/C [29]: 102% | IC50 [8]: 374 nM | T/C [30]: 99%

COc1cccc2c1C(=O)c1c(O)c3c(c(O)c1C2=O)C[C@@](O)(C(=O)CO)C[C@@H]3O[C@H]1C[C@H](N)[C@H](O)[C@H](C)O1 [DOXORUBICIN]
T/C [1]: 456% | LTS [31]: 2 | LTS [32]: 4 | IC50 [7]: 7.6 nM | T/C [12]: 258% | IC50 [8]: 34.3 nM | T/C [13]: 332%

Cc1c2cc[n+](C)cc2c(C)c2c1[nH]c1ccc(O)cc12 [ELLIPTINIUM]
LTS [33]: 0 | T/C [34]: 112% | LTS [35]: 0 | LTS [36]: 0 | IC50 [7]: 106 nM | T/C [12]: 138% | IC50 [8]: 54.6 nM | T/C [37]: 133%
